Measured values from ChEMBL document CHEMBL5154742, “Thiosugar naphthalene diimide conjugates: G-quadruplex ligands with antiparasitic and anticancer activity” (Eur J Med Chem, 2022).
Active and inactive are the calls of the source. The rule behind the calls is not given here.

Tests used:
[1] = tested on: HT-29; assay: Cytotoxicity against human HT-29 cells assessed as reduction in cell viability incubated for 48 hrs by MTT assay; type: functional, cell-based; details: HT-29, 48 h
Method in brief: (§1)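 MTT assay: 5×10^3 cells per well in DMEM with 10% hiFBS (4.5 g/L glucose for HT-29, 1 g/L for MRC-5), exposed to increasing compound concentrations for 48 h at 37 °C. MTT added for 4 h, formazan dissolved in DMSO, absorbance read at 575 nm. IC50 from four-parameter logistic fit.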

[2] = Selectivity index, ratio of IC50 for human MRC5 cells to IC50 for human HT-29 cells; type: toxicity; details: MRC5 cells versus HT-29 cells, read-out: Selectivity Index
Method in brief: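 Selectivity index: MRC-5 IC50 divided by HT-29 IC50.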

[3] = Selectivity index, ratio of IC50 for cytotoxicity against human MRC5 cells to IC50 for antitrypanosomal activity against Trypanosoma brucei; type: toxicity, cell-based; details: MRC5 cells versus Trypanosoma brucei, read-out: Selectivity Index
Method in brief: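 Selectivity index: MRC-5 IC50 divided by T. brucei IC50.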

[4] = tested on: Trypanosoma brucei; assay: Antitrypanosomal activity against Trypanosoma brucei incubated for 72 hrs by alamar blue dye based fluorimetry analysis; type: functional, organism-based
Method in brief: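 Bloodstream-form T. brucei S16 (Lister 427, MiTat 1.2), 1×10^3 per well in HMI-9 with 20% hiFBS, exposed to increasing compound concentrations for 72 h at 37 °C, 5% CO2. Resazurin then added for 4 h, cells lysed with SDS, fluorescence read at ex 550/em 590 nm. IC50 from four-parameter logistic fit; three independent runs, each in triplicate.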

[5] = Selectivity index, ratio of IC50 for cytotoxicity against human MRC5 cells to IC50 for antileishmanial activity against Leishmania major (MHOM/IL/80/Friedlin) promastigotes; type: toxicity, cell-based; details: read-out: Selectivity Index
Method in brief: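 Selectivity index: MRC-5 IC50 divided by L. major promastigote IC50.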

[6] = tested on: Leishmania major; assay: Antileishmanial activity against Leishmania major (MHOM/IL/80/Friedlin) promastigotes assessed as reduction in parasite growth incubated for 72 hrs by MTT assay; type: functional, organism-based
Method in brief: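 L. major Friedlin promastigotes, 1×10^6/mL in modified RPMI-1640 with 10% hiFBS, exposed to increasing compound concentrations for 72 h at 28 °C; proliferation read by MTT; IC50 from four-parameter logistic fit versus untreated controls.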

[7] = Cytotoxicity against human MRC5 cells assessed as reduction in cell viability incubated for 48 hrs by MTT assay; type: toxicity, cell-based; method in brief: as §1
[8] = Drug uptake in Trypanosoma brucei at 10 uM incubated for 2 hrs by fluorescence based multiplate reader method; type: ADME
[9] = tested on: Quadruplex DNA; assay: Binding affinity to human G-quadruplex telomeric DNA F21T (5'-duplex GGG TTAGGG TTAGGG TTAGGG-3') assessed as change in melting temperature at 1 uM incubated for 5 min by FRET assay; type: nucleic-acid assay
Method in brief: (§2)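 Fluorescently labelled oligonucleotide annealed (95 °C, 5 min) in 10 mM lithium cacodylate/90 mM LiCl, pH 7.2; 0.2 μM final, with or without ligand. Held 5 min at 25 °C, then heated 0.5 °C/min to 95 °C. Tm taken at normalized signal 0.5; ΔTm = Tm with ligand minus Tm without. Tested in duplicate.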

[10] = tested on: Quadruplex DNA; assay: Binding affinity to human G-quadruplex telomeric DNA F21T (5'-duplex GGG TTAGGG TTAGGG TTAGGG-3') assessed as change in melting temperature at 2 uM incubated for 5 min by FRET assay; type: nucleic-acid assay; method in brief: as §2
[11] = Drug uptake in human MRC5 cells at 10 uM incubated for 2 hrs by fluorescence based multiplate reader method; type: ADME, cell-based; details: mrc5, 2 h
Method in brief: (§3)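 225,000 trypsinized cells incubated with 10 μM compound in 0.75 mL medium for 2 h at 37 °C; washed three times with PBS, lysed in 3% SDS and sonicated. NDI fluorescence read at ex 485/em 535 nm, quantified against a calibration curve in cell lysate and normalized to BCA protein. Reported as % of compound added.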

[12] = Drug uptake in human HT-29 cells at 10 uM incubated for 2 hrs by fluorescence based multiplate reader method; type: ADME, cell-based; details: ht-29, 2 h; method in brief: as §3
[13] = Drug localization in nucleus of human HT-29 cells at 25 uM incubated for 30 to 120 mins by DAPI staining based fluorescence microscopic analysis; type: ADME, subcellular; details: ht-29, 25 µM, time 30-120 min
Method in brief: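 HT-29 cells grown 24 h on coverslips in FBS-free medium, then exposed to 25 μM compound for 30 or 120 min at 37 °C. Mounted in DAPI medium and imaged by widefield fluorescence microscopy; compound emission collected at 578–610 nm, DAPI at 437–474 nm.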

[14] = Drug localization in cytoplasm of Trypanosoma brucei at 5 uM incubated for 30 to 120 mins by DAPI staining based fluorescence microscopic analysis; type: ADME, subcellular; details: time 30-120 min
Method in brief: (§4)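 T. brucei at 1×10^7/mL exposed to 5 μM compound in FBS-free medium for 30 and 120 min at 37 °C; fixed in cold 4% paraformaldehyde, DAPI-stained and imaged by widefield microscopy. Compound excited with the 542–566 filter and emission collected at 578–610 nm.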

[15] = Drug localization in nucleus of Trypanosoma brucei at 5 uM incubated for 30 to 120 mins by DAPI staining based fluorescence microscopic analysis; type: ADME, subcellular; details: time 30-120 min; method in brief: as §4
[16] = tested on: Quadruplex DNA; assay: Binding affinity to parallel G-quadruplex DNA TGGGGT TGGGGT TGGGGT TGGGGT (unknown origin) by mass spectrometric analysis; type: nucleic-acid assay
Method in brief: (§5)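 Native ESI-FTICR MS in negative ion mode under soft conditions, in 100 mM ammonium acetate; DNA at 5 μM with ligand at 10 μM.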

[17] = tested on: Quadruplex DNA; assay: Binding affinity to human G-quadruplex telomeric DNA F21T (5'-duplex GGG TTAGGG TTAGGG TTAGGG-3') by mass spectrometric analysis; type: nucleic-acid assay; method in brief: as §5

IC50 [4]	Drug uptake [8]	ΔTm [9]	ΔTm [10]	Drug uptake [11]	Drug uptake [12]	Drug uptake [13]	Drug uptake [14]	Drug uptake [15]	Activity [16]	Activity [17]	SMILES	IC50 [1]	selectivity ratio [2]	selectivity ratio [3]	selectivity ratio [5]	IC50 [6]	IC50 at 48 h [7]
80 nM	–	–	–	–	–	–	–	–	–	–	CN(C)CCCN1C(=O)c2ccc3c4c(c(NCc5cn(CCO[C@@H]6O[C@H](CO)[C@@H](O)[C@H](O)[C@H]6O)nn5)cc(c24)C1=O)C(=O)N(CCCN(C)C)C3=O	460 nM	2	11.5	1.2	790 nM	920 nM
150 nM	5.4%	1 °C	5 °C	–	–	–	–	–	–	–	O=C1c2ccc3c4c(c(NCc5cn(CCO[C@@H]6O[C@H](CO)[C@H](O)[C@H](O)[C@H]6O)nn5)cc(c24)C(=O)N1CCN1CCOCC1)C(=O)N(CCN1CCOCC1)C3=O	3600 nM	2.9	69.3	0.38	27500 nM	10400 nM
50 nM	8.1%	–	–	–	–	–	–	–	–	–	CN(C)CCCN1C(=O)c2ccc3c4c(c(NCc5cn(CCO[C@H]6O[C@H](CO)[C@@H](O)[C@H](O)[C@@H]6O)nn5)cc(c24)C1=O)C(=O)N(CCCN(C)C)C3=O	430 nM	2.2	19	3.2	300 nM	950 nM
60 nM	7%	10 °C	–	25.5%	20.9%	Active	Active	Active	–	–	CN(C)CCCN1C(=O)c2ccc3c4c(c(NCc5cn(CCO[C@@H]6O[C@H](CO)[C@@H](O[C@H]7O[C@H](CO)[C@@H](O)[C@H](O)[C@H]7O)[C@H](O)[C@H]6O)nn5)cc(c24)C1=O)C(=O)N(CCCN(C)C)C3=O	480 nM	3.8	30	2.3	800 nM	1800 nM
40 nM	–	10 °C	–	–	–	–	–	–	Active	Active	CN(C)CCCN1C(=O)c2ccc3c4c(c(NCc5cn(CCS[C@@H]6O[C@H](CO)[C@H](O)[C@H](O)[C@H]6O)nn5)cc(c24)C1=O)C(=O)N(CCCN(C)C)C3=O	350 nM	4.4	38.7	2.1	740 nM	1550 nM
50 nM	–	10 °C	–	–	–	–	–	–	Active	Active	CN(C)CCCN1C(=O)c2ccc3c4c(c(NCc5cn(CCO[C@@H]6O[C@H](CO)[C@H](O)[C@H](O)[C@H]6O)nn5)cc(c24)C1=O)C(=O)N(CCCN(C)C)C3=O	500 nM	3.9	38.8	0.14	13900 nM	1940 nM
3040 nM	6.7%	–	–	3.3%	3.5%	–	–	–	–	–	O=C1c2ccc3c4c(c(NCc5cn(CCS[C@@H]6O[C@H](CO)[C@@H](O[C@H]7O[C@H](CO)[C@@H](O)[C@H](O)[C@H]7O)[C@H](O)[C@H]6O)nn5)cc(c24)C(=O)N1CCN1CCOCC1)C(=O)N(CCN1CCOCC1)C3=O	13700 nM	> 3.6	> 16	–	> 50000 nM	> 50000 nM
60 nM	4.3%	10 °C	–	20.7%	23.1%	Active	Active	Active	Active	Active	CN(C)CCCN1C(=O)c2ccc3c4c(c(NCc5cn(CCS[C@@H]6O[C@H](CO)[C@@H](O[C@H]7O[C@H](CO)[C@@H](O)[C@H](O)[C@H]7O)[C@H](O)[C@H]6O)nn5)cc(c24)C1=O)C(=O)N(CCCN(C)C)C3=O	300 nM	9.8	49	5.7	510 nM	2940 nM
310 nM	–	–	–	–	–	–	–	–	–	–	O=C1c2ccc3c4c(c(NCc5cn(CCO[C@@H]6O[C@H](CO)[C@@H](O)[C@H](O)[C@H]6O)nn5)cc(c24)C(=O)N1CCN1CCOCC1)C(=O)N(CCN1CCOCC1)C3=O	1750 nM	4.5	25.3	0.7	10500 nM	7860 nM
1180 nM	–	–	–	–	–	–	–	–	–	–	O=C1c2ccc3c4c(c(NCc5cn(CCS[C@@H]6O[C@H](CO)[C@@H](O)[C@H](O)[C@H]6O)nn5)cc(c24)C(=O)N1CCN1CCOCC1)C(=O)N(CCN1CCOCC1)C3=O	28900 nM	1.2	30.3	1.2	30200 nM	35700 nM
730 nM	3.2%	–	–	–	–	–	–	–	–	–	O=C1c2ccc3c4c(c(NCc5cn(CCS[C@H]6O[C@H](CO)[C@@H](O)[C@H](O)[C@@H]6O)nn5)cc(c24)C(=O)N1CCN1CCOCC1)C(=O)N(CCN1CCOCC1)C3=O	3390 nM	6.7	31	1.1	21700 nM	22600 nM
2100 nM	4.2%	–	–	–	–	–	–	–	–	–	O=C1c2ccc3c4c(c(NCc5cn(CCO[C@H]6O[C@H](CO)[C@@H](O)[C@H](O)[C@@H]6O)nn5)cc(c24)C(=O)N1CCN1CCOCC1)C(=O)N(CCN1CCOCC1)C3=O	8520 nM	3.6	14.5	–	> 50000 nM	30500 nM
80 nM	6.1%	–	–	–	–	–	–	–	–	–	CN(C)CCCN1C(=O)c2ccc3c4c(c(NCc5cn(CCS[C@H]6O[C@H](CO)[C@@H](O)[C@H](O)[C@@H]6O)nn5)cc(c24)C1=O)C(=O)N(CCCN(C)C)C3=O	880 nM	3.2	34.7	1.8	1520 nM	2780 nM
50 nM	–	–	–	–	–	–	–	–	–	–	CN(C)CCCN1C(=O)c2ccc3c4c(c(NCc5cn(CCS[C@@H]6O[C@H](CO)[C@@H](O)[C@H](O)[C@H]6O)nn5)cc(c24)C1=O)C(=O)N(CCCN(C)C)C3=O	750 nM	3.7	55	2	1380 nM	2750 nM
3320 nM	6.1%	–	–	0.8%	3.2%	–	–	–	–	–	O=C1c2ccc3c4c(c(NCc5cn(CCO[C@@H]6O[C@H](CO)[C@@H](O[C@H]7O[C@H](CO)[C@@H](O)[C@H](O)[C@H]7O)[C@H](O)[C@H]6O)nn5)cc(c24)C(=O)N1CCN1CCOCC1)C(=O)N(CCN1CCOCC1)C3=O	13000 nM	> 3.8	> 15	–	> 50000 nM	> 50000 nM
